Source: ChEMBL document CHEMBL3044690, “Synthesis and herbicidal activity of 2-cyano-3-(2-chlorothiazol-5-yl)methylaminoacrylates” (2004)

Assays:
Type in all cases: functional
Medicago sativa [1] = assay: Postemergence herbicidal activity against Medicago sativa (alfalfa) under greenhouse condition at 1.5 kg/ha applied after expansion of true leaf
How it was run: (§1)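 Seeds sown in 6-cm-diameter boxes of artificial mixed soil. Boxes were kept under plastic film until emergence to hold moisture, and plants were grown in a greenhouse. Above-ground fresh weight was weighed 10 days after treatment. Control efficiency is reported as percent inhibition.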

Medicago sativa [2] = assay: Preemergence herbicidal activity against Medicago sativa (alfalfa) under greenhouse condition at 1.5 kg/ha applied immediately after seed planting; how it was run: as §1
Brassica napus [3] = assay: Postemergence herbicidal activity against Brassica napus (oilseed rape) under greenhouse condition at 37.5 g/ha applied after expansion of true leaf; how it was run: as §1
Brassica napus [4] = assay: Postemergence herbicidal activity against Brassica napus (oilseed rape) under greenhouse condition at 1.5 kg/ha applied after expansion of true leaf; how it was run: as §1
Amaranthus retroflexus [5] = assay: Post-emergence herbicidal activity against Amaranthus retroflexus under greenhouse condition at 1.5 kg/ha applied after expansion of true leaf; how it was run: as §1
Brassica napus [6] = assay: Preemergence herbicidal activity against Brassica napus (oilseed rape) under greenhouse condition at 1.5 kg/ha applied immediately after seed planting; how it was run: as §1
Amaranthus retroflexus [7] = assay: Post-emergence herbicidal activity against Amaranthus retroflexus under greenhouse condition at 750 g/ha applied after expansion of true leaf; how it was run: as §1
Brassica napus [8] = assay: Postemergence herbicidal activity against Brassica napus (oilseed rape) under greenhouse condition at 300 g/ha applied after expansion of true leaf; how it was run: as §1
Brassica napus [9] = assay: Postemergence herbicidal activity against Brassica napus (oilseed rape) under greenhouse condition at 18.75 g/ha applied after expansion of true leaf; how it was run: as §1
Amaranthus retroflexus [10] = assay: (§2) Post-emergence herbicidal activity against Amaranthus retroflexus under greenhouse condition at […] applied after expansion of true leaf; how it was run: as §1
Brassica napus [11] = assay: Postemergence herbicidal activity against Brassica napus (oilseed rape) under greenhouse condition at 187.5 g/ha applied after expansion of true leaf; how it was run: as §1
Brassica napus [12] = assay: Postemergence herbicidal activity against Brassica napus (oilseed rape) under greenhouse condition at 375 g/ha applied after expansion of true leaf; how it was run: as §1
Brassica napus [13] = assay: Postemergence herbicidal activity against Brassica napus (oilseed rape) under greenhouse condition at 150 g/ha applied after expansion of true leaf; how it was run: as §1
Amaranthus retroflexus [14] = assay: Pre-emergence herbicidal activity against Amaranthus retroflexus under greenhouse condition at 1.5 kg/ha applied immediately after seed planting; how it was run: as §1
Brassica napus [15] = assay: Postemergence herbicidal activity against Brassica napus (oilseed rape) under greenhouse condition at 750 g/ha applied after expansion of true leaf; how it was run: as §1
Brassica napus [16] = assay: Postemergence herbicidal activity against Brassica napus (oilseed rape) under greenhouse condition at 75 g/ha applied after expansion of true leaf; how it was run: as §1
Amaranthus retroflexus [17] = assay: as §2; how it was run: as §1; remark: listed apart in the source

Structure (SMILES) | Activity (Medicago sativa [1]) [%] | Activity (Medicago sativa [2]) [%] | Activity (Brassica napus [3]) [%] | Activity (Brassica napus [4]) [%] | Activity (Amaranthus retroflexus [5]) [%] | Activity (Brassica napus [6]) [%] | Activity (Amaranthus retroflexus [7]) [%] | Activity (Brassica napus [8]) [%] | Activity (Brassica napus [9]) [%] | Activity (Amaranthus retroflexus [10]) [%] | Activity (Brassica napus [11]) [%] | Activity (Brassica napus [12]) [%] | Activity (Brassica napus [13]) [%] | Activity (Amaranthus retroflexus [14]) [%] | Activity (Brassica napus [15]) [%] | Activity (Brassica napus [16]) [%] | Activity (Amaranthus retroflexus [17]) [%]
CCOCCOC(=O)/C(C#N)=C(\NCc1cnc(Cl)s1)C(C)C | 19 | 16 | 52 | 100 | 96 | 96 | 100 | 100 | 15 | 81 | 100 | 100 | 100 | 54 | 100 | 98 | 67
CCOCCOC(=O)/C(C#N)=C(\NCc1ccc(Cl)cc1)C(C)C | 28 | 0 | – | 96 | 94 | 0 | – | – | – | – | – | – | – | 52 | – | – | –
COCCOC(=O)/C(C#N)=C(/C)NCc1cnc(Cl)s1 | 26 | 0 | – | 100 | 81 | 78 | – | – | – | – | – | – | – | 45 | – | – | –
CCOCCOC(=O)/C(C#N)=C(/C)NCc1cnc(Cl)s1 | 94 | 47 | – | 95 | 100 | 93 | 98 | – | – | 78 | 39 | 59 | – | 87 | 96 | – | 73
CCOCCOC(=O)/C(C#N)=C(/CC)NCc1cnc(Cl)s1 | 70 | 46 | – | 100 | 83 | 91 | 57 | – | – | 50 | 29 | 60 | – | 70 | 69 | – | 42
CCOCCOC(=O)/C(C#N)=C(\NCc1cnc(Cl)s1)SC | 49 | 28 | – | 100 | 78 | 40 | 91 | – | – | 48 | 48 | 57 | – | 76 | 100 | – | 41
